bCat KO growth: beta-catenin-lacking colon tumor cell growth suppression; viability, % at 10 µM; hit rate 1.5% among 140,000; HCT116 beta-catenin knockout viability, CellTiter-Glo, 60 h; hits give low values;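 active = viability at or under a set limit, the compound median less 4 SD, cut at about 6% in these data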;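 also: 0% = Hyamine 1622 control at 20 µM and 100% = untreated cell control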
Dynein transport: blocks dynein driven cargo transport along microtubules. 3617.4 mouse cells, GR-EGFP nuclear translocation imaging; test concentration mostly 20 µM; stimulated with dexamethasone, 1 µM; hits give low values. hit rate 0.47% among 220,000. z-score, hits read low. AID 1381;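 active = plate z-score of nuclear minus cytoplasmic receptor signal below a set negative limit, without overly bright fluorescence or cell loss, cut at about -3.5 in these data, passing the limit was not always enough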;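 also: z-score of nuclear minus cytoplasmic ring GR-EGFP intensity difference per well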
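Buffer or medium: Induction medium lacking tetracycline, stripped serum | Also added: Dexamethasone agonist, 1.0 µM final, for 30 min | Timing: 48 h induction, 1 h compound, 30 min dex at 37 °C | Detection: Formaldehyde fixation, Hoechst nuclear stain, 10x automated fluorescence imaging | Measure: Nuclear versus cytoplasmic GR-EGFP signal, averaged per well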
Autophagy HCS: modulators of autophagy. hit rate 0.98% among 190,000. AID 463193. MEF GFP-LC3 puncta imaging; test concentration mostly 10 µM. calls only at 10 µM (by protocol);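 active = percentage of spot-positive cells more than 3 SD above its plate mean, without a fluorescence outlier flag or 80% toxicity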;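 also: spot-positive cell cutoff set from DMSO-treated cells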
HCT116 PTEN-null: suppresses growth of cells with PTEN deletion; HCT116 PTEN-null viability, CellTiter-Glo, 60 h; hits give low values; viability, % at 10 µM; hit rate 1.2% among 140,000; AID 827;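 active = viability at or below a set limit, 4 SD under the median of all tested compounds, cut at about 3.7% in these data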;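 also: PTEN knockout HCT116 line with beta catenin targeted HCT116 as companion control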
L major viab: reduces viability of Leishmania major promastigotes; AID 1063; hit rate 9% among 200,000; inhibition, % at 10 µM; resazurin fluorescence viability; in the data active = inhibition above about 50%;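 also: promastigotes grown with compound for 44 hours at 28 °C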
Active calls of the source: *; i = inactive; . = no result shown; + = active, no number. An excerpt weighted towards active compounds, which were near 9.2% of everything screened.

SMILES	bCat KO growth	Dynein transport	Autophagy HCS	HCT116 PTEN-null	L major viab
COc1cc2c(cc1NC(=O)COC(=O)[C@@H](NS(=O)(=O)c1ccccc1)C(C)C)oc1ccccc12	63.0	-0.297	i	60.0	99.4*
CC(=O)Nc1ccc(CN2CCN(c3cccc(C(F)(F)F)c3)CC2)cc1	87.9	-0.492	i	88.4	91.5*
COC(=O)CC1SC(=O)NC1=Nc1ccc(OC)cc1 (centres undefined)	99.8	1.34	i	105.8	-3.3
COc1ccc(S(=O)(=O)N2CCN(C3CCN(Cc4ccccc4)CC3)CC2)cc1	84.2	-0.752	i	93.7	94.1*
COc1ccccc1CN(Cc1cc2cc(C)cc(C)c2[nH]c1=O)Cc1nnnn1CC1CCCO1 (centres undefined)	41.6	-0.497	i	8.0	55.9*
Cc1ccc(Cl)cc1N1CCN(C(=O)c2ccc(NS(=O)(=O)c3c(C)noc3C)cc2)CC1	70.4	-0.887	i	57.2	96.4*
O=C(CCN1C(=O)c2ccccc2C1=O)N(CCO)Cc1ccccc1	81.9	2.93	i	89.9	-2.5
Cc1ccc(N2CCN(c3ccc(C)cc3)C2c2ccncc2)cc1	103.0	2.54	i	88.5	92.2*
O=[N+]([O-])c1ccc2nc(-[n+]3c(-c4ccccc4)cc(-c4ccccc4)cc3-c3ccccc3)[nH]c2c1	19.4	1.22	i	11.3	89.1*
COc1ccc(-c2csc(N(CCCN(C)C)C(=O)c3cccs3)n2)cc1	50.8	-0.861	i	61.5	91.8*
CCCCCC(=O)N/N=C/c1ccco1	92.2	2.21	i	98.7	77.8*
Cc1ccc(S(=O)(=O)N2CCC(C(=O)N3CCN(Cc4ccccc4)CC3)CC2)cc1	85.4	-0.214	i	86.7	-5.4
C=CCn1c(SCC(=O)NC2CC2)nc2sc(CC)cc2c1=O	.	-1.07	i	.	57.9*
CC1CCCCN1S(=O)(=O)c1ccc(C(=O)Nc2nnc(-c3ccccc3Cl)o2)cc1 (centres undefined)	22.5	0.179	i	17.0	98.8*
COc1cc2c(cc1NC(=O)CN(C)Cc1ccc(OC)c(OC)c1)oc1ccccc12	22.2	0.659	i	23.3	28.4
CC(=O)NC(CC(=O)NCCN1C(=O)S/C(=C\c2ccccc2)C1=O)c1ccccc1 (centres undefined)	.	1.83	.	.	.
COc1ccc(N2CCN(CCCNC(=O)C3CCC(CNc4nc(=S)[nH]c5ccccc45)CC3)CC2)cc1 (centres undefined)	.	-0.521	i	.	86.1*
CC(C)CC(C(=O)NC1CCCCC1)N(Cc1cccs1)C(=O)c1snc(C(N)=O)c1N (centres undefined)	.	-0.953	i	.	15.9
N#Cc1c(-c2ccccc2)c(-c2ccccc2)n(Cc2ccco2)c1NC(=O)c1cccs1	73.3	-0.931	i	70.3	61.9*
N#Cc1c(SCC(=O)O)nc(-c2ccccc2)c2c1CCCC2	100.4	-0.896	i	95.9	-10.4
O=C(O)c1ccc(OCC(O)Cn2c3ccccc3c3ccccc32)cc1 (centres undefined)	.	-0.332	.	.	.
Cc1ccc(C(C(=O)NC2CCCCC2)N(Cc2ccco2)C(=O)C2COc3ccccc3O2)o1 (centres undefined)	86.1	-0.892	i	77.0	19.1
CCOC(=O)c1ccc(N2CCN(c3ccc(F)cc3)CC2)c(NC(=O)Nc2cccc(OC)c2)c1	80.2	-0.105	i	72.3	96.5*
COC1=C(Nc2ccccc2OC)C(=O)c2ccccc2C1=O	.	0.437	.	.	.
COc1ccccc1CCNCc1ccc(OC)c(OCc2ccccc2)c1	20.4	-0.714	i	15.9	100.3*
SMILES	bCat KO growth	Dynein transport	Autophagy HCS	HCT116 PTEN-null	L major viab
CCOc1ccc(N2CC(C(=O)NC3=NCCS3)CC2=O)cc1 (centres undefined)	.	0.551	i	.	-7.8
O=C(CCc1nc2ccccc2c(=O)[nH]1)OCc1ccc(-c2ccccc2)cc1	101.2	-0.411	i	101.5	93.3*
CCn1c2ccccc2c2cc(CN3CCN(S(=O)(=O)Cc4ccccc4)CC3)ccc21	87.4	0.568	i	88.0	55.0*
CCn1cc(C(=O)OCC(=O)Nc2ccc(C(C)C)cc2)c(=O)c2ccc(C)nc21	.	-1.13	i	.	-9.3
O=C(Nc1ccc(-c2csnn2)cc1)C(Cl)(Cl)Cl	.	0.224	.	.	.
CCCCn1c(=NC(=O)c2ccc3c(c2)OCO3)c(C#N)cc2c(=O)n3cccc(C)c3nc21	52.1	1.36	i	42.7	86.2*
COc1ccc(CN(CC2CCCO2)C(=O)c2cc3sccc3n2C)c(OC)c1 (centres undefined)	.	1.19	i	.	6.5
O=C(CCCC(=O)N(CC(=O)NC1CCCC1)Cc1ccccc1)Nc1ccccn1	93.8	-0.33	i	100.9	-1.5
COc1ccc(CCC(=O)Nc2ccc(-c3noc(-c4ccc(OC)c(OC)c4)n3)cc2)cc1	99.8	-0.322	+	109.2	0.2
Cc1ccccc1NC(=O)c1ccc(N/N=C/c2ccccc2O)c([N+](=O)[O-])c1	45.4	-0.0838	i	33.0	-5.5
NC(=O)C1CCCN1 (centres undefined)	.	-0.522	i	.	-2.7
CNC(=S)NC1CC2CCCC(C1)N2Cc1ccc(C)cc1 (centres undefined)	.	-0.565	i	.	90.6*
CC(C)CCNC(=O)C(c1ccc(O)cc1)N(Cc1cccs1)C(=O)C1COc2ccccc2O1 (centres undefined)	36.7	-0.28	i	16.0	99.7*
CC(C)(C)NS(=O)(=O)c1ccc(CCC(=O)N2CCCC2)cc1	.	4.17	i	.	5.4
Cn1c(N)c(C(=O)COC(=O)C2CCCN2C(=O)c2cccs2)c(=O)n(C)c1=O (centres undefined)	.	0.281	i	.	-1.5
COCc1cc(N2CCCC2)nc(-c2ccccc2)n1	.	-1.45	i	.	6.3
Clc1cccc(-c2ccc(CNCCCN3CCOCC3)o2)c1	.	0.433	i	.	77.1*
O=S(=O)(c1ccccc1)N1CCN(C2CCN(Cc3ccccc3)CC2)CC1	104.1	-0.598	i	113.2	96.0*
Cc1cc(NC(=O)CSc2nnc(-c3ccc(S(=O)(=O)N4CCCC4)cc3)n2C)no1	106.2	-1.19	i	105.8	-0.7
COCC(C)n1c(C)cc(C(=O)COC(=O)c2ccc(N3CCCC3=O)cc2)c1C (centres undefined)	75.8	-0.0867	i	98.4	68.5*
CCN(CC)CC(O)COc1ccccc1C(=O)CCc1ccccc1 (centres undefined)	.	-0.133	i	.	94.8*
Cc1ccc(NC(=O)CSc2nc(N)c3c4c(sc3n2)CSC(C)(C)C4)cc1	36.0	-0.921	i	38.3	87.9*
CC1CCCN(Cc2c(O)ccc3c(=O)c(-c4nc5ccccc5s4)c(N)oc23)C1 (centres undefined)	1.0*	0.0426	i	0.9*	100.7*
COC(=O)COc1ccc(S(=O)(=O)NCc2ccncc2)cc1	1.1*	0.0882	i	84.1	0.3
Cc1cc(NC(=O)c2cc([N+](=O)[O-])cc([N+](=O)[O-])c2C)no1	.	0.318	i	.	30.2
SMILES	bCat KO growth	Dynein transport	Autophagy HCS	HCT116 PTEN-null	L major viab
Cc1ncc([N+](=O)[O-])n1Cc1cccc2ccccc12	94.3	0.0646	i	94.7	57.2*
Cc1ccc2nc(NS(C)(=O)=O)sc2c1	.	1.3	i	.	-1.2
CC(=O)c1ccc(NC(=S)N2CCN(CCN3C(=O)c4cccc5cccc(c45)C3=O)CC2)cc1	101.2	1.03	i	93.5	13.4
O=S1(=O)NC[C@]23C[C@H](c4ccc(F)cc4)[C@@H](C[C@@H]21)O3	.	-0.724	.	.	.
CCOC(=O)C1CCN(CCC(=O)Nc2ccccc2)CC1	96.5	0.253	i	92.6	79.1*
COc1ccc(S(=O)(=O)N2CCOC2CNC(=O)C(=O)NCCc2ccc(OC)c(OC)c2)cc1 (centres undefined)	88.1	0.331	+	79.8	-4.2
COC(=O)Cc1c(C)c2ccc(OCC(C)=O)c(C)c2oc1=O	95.9	-0.0762	i	90.7	1.4
CCOc1ccc(NC(=O)N[C@@H](CCSC)C(=O)OC)cc1	94.6	0.46	i	101.4	-1.7

Screening results deposited in PubChem BioAssay by several laboratories.
